How the values were obtained:
[1] = Inhibition of RNA-dependent DNA polymerase activity of wild type HIV reverse transcriptase assessed as BrdU incorporation by standard ECL assay; design: species or system Human immunodeficiency virus
How it was run: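 Purified recombinant wild-type RT polymerase activity was measured using a 500-nt heteropolymeric RNA template and a biotinylated DNA primer. BrdU incorporation was detected with a ruthenylated anti-BrdU antibody by electrochemiluminescence. Ki is the geometric mean of at least two determinations, each within 25% of the mean.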

[2] = biological target: Human immunodeficiency virus type 1 reverse transcriptase (Human immunodeficiency virus 1, UniProt Q72547, K103N); assay: Inhibition of RNA-dependent DNA polymerase activity of recombinant HIV reverse transcriptase K103N mutant assessed as BrdU incorporation by standard ECL assay
[3] = tested on: Human immunodeficiency virus; assay: Antiviral activity against wild type HIV H9-3B infected in human MT2 cells assessed as inhibition of viral replication measuring p24 level after 3 days in presence of 10% fetal bovine serum; format: functional; conditions: Human immunodeficiency virus 1, MT2, Serum; read-out: CIC95
How it was run: (§1)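 Multiple-cycle spread assay in MT2 cells with wild-type H9IIIB virus. Cells were infected overnight at moi ≈ 0.01 without compound, washed, then cultured 3 days across varying compound concentrations in RPMI 1640 with 10% FBS or 50% NHS. p24 was measured in supernatants. CIC95 is the lowest concentration inhibiting replication ≥95%, as the geometric mean of ≥2 determinations.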

[4] = tested on: Human immunodeficiency virus; assay: Antiviral activity against wild type HIV H9-3B infected in human MT2 cells assessed as inhibition of viral replication measuring p24 level after 3 days in presence of 50% normal human serum; format: functional; conditions: Human immunodeficiency virus 1, H9-3B, 72 h, read-out: CIC95; how it was run: as §1
[5] = tested on: Human immunodeficiency virus; assay: Antiviral activity against HIV with reverse transcriptase K103N mutant infected in human MT2 cells assessed as inhibition of viral replication measuring p24 level after 3 days in presence of 10% fetal bovine serum; format: functional; conditions: Human immunodeficiency virus 1, MT2, Serum, 72 h; read-out: CIC95
How it was run: (§2)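 Multiple-cycle replication (Spread) assay in MT2 cells with H9IIIB-background mutant virus. Cells were infected overnight at moi ≈ 0.01 without compound, washed, then cultured 3 days across a range of compound concentrations in medium with 10% FBS. p24 was measured in supernatants. CIC95 is the lowest concentration inhibiting replication by ≥95%, reported as the geometric mean of ≥2 determinations.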

[6] = tested on: Human immunodeficiency virus; assay: Antiviral activity against HIV with reverse transcriptase Y181C mutant infected in human MT2 cells assessed as inhibition of viral replication measuring p24 level after 3 days in presence of 10% fetal bovine serum; format: functional; conditions: Human immunodeficiency virus 1, MT2, Serum, 72 h; read-out: CIC95; how it was run: as §2
[7] = tested on: Human immunodeficiency virus; assay: Antiviral activity against HIV with reverse transcriptase K103N/Y181C double mutant infected in human MT2 cells assessed as inhibition of viral replication measuring p24 level after 3 days in presence of 10% fetal bovine serum; format: functional; conditions: Human immunodeficiency virus 1, MT2, Serum, 72 h; read-out: CIC95; how it was run: as §2
[8] = tested on: Human immunodeficiency virus; assay: Antiviral activity against HIV with reverse transcriptase MDRC4 mutant assessed as inhibition of viral replication; format: functional, organism-based; conditions: Human immunodeficiency virus 1
[9] = tested on: Human immunodeficiency virus; assay: Antiviral activity against HIV with reverse transcriptase CNDO mutant assessed as inhibition of viral replication; format: functional, organism-based; conditions: Human immunodeficiency virus 1
[10] = tested on: Human immunodeficiency virus; assay: Antiviral activity against HIV with reverse transcriptase L100I mutant assessed as inhibition of viral replication; format: functional, organism-based; conditions: Human immunodeficiency virus 1
[11] = tested on: Human immunodeficiency virus; assay: Antiviral activity against HIV with reverse transcriptase K103N mutant assessed as inhibition of viral replication; format: functional, organism-based; conditions: Human immunodeficiency virus 1
[12] = tested on: Human immunodeficiency virus; assay: Antiviral activity against HIV with reverse transcriptase Y181C mutant assessed as inhibition of viral replication; format: functional, organism-based; conditions: Human immunodeficiency virus 1
[13] = tested on: Human immunodeficiency virus; assay: Antiviral activity against HIV with reverse transcriptase Y188L mutant assessed as inhibition of viral replication; format: functional, organism-based; conditions: Human immunodeficiency virus 1
[14] = tested on: Human immunodeficiency virus; assay: Antiviral activity against HIV with reverse transcriptase G190A mutant assessed as inhibition of viral replication; format: functional, organism-based; conditions: Human immunodeficiency virus 1
[15] = tested on: Human immunodeficiency virus; assay: Antiviral activity against HIV with reverse transcriptase G190S mutant assessed as inhibition of viral replication; format: functional, organism-based; conditions: Human immunodeficiency virus 1
[16] = tested on: Human immunodeficiency virus; assay: Antiviral activity against HIV with reverse transcriptase L100I/K103N double mutant assessed as inhibition of viral replication; format: functional, organism-based; conditions: Human immunodeficiency virus 1
[17] = tested on: Human immunodeficiency virus; assay: Antiviral activity against HIV with reverse transcriptase K103N/Y181C double mutant assessed as inhibition of viral replication; format: functional, organism-based; conditions: Human immunodeficiency virus 1
[18] = tested on: Human immunodeficiency virus; assay: Antiviral activity against HIV with reverse transcriptase K103N/G190A double mutant assessed as inhibition of viral replication; format: functional, organism-based; conditions: Human immunodeficiency virus 1
[19] = tested on: Human immunodeficiency virus; assay: Antiviral activity against HIV with reverse transcriptase Y181C/G190A double mutant assessed as inhibition of viral replication; format: functional, organism-based; conditions: Human immunodeficiency virus 1
[20] = tested on: Human immunodeficiency virus; assay: Antiviral activity against HIV with reverse transcriptase K103N/P225H double mutant assessed as inhibition of viral replication; format: functional, organism-based; conditions: Human immunodeficiency virus 1
[21] = tested on: Human immunodeficiency virus; assay: Antiviral activity against HIV with reverse transcriptase K101E/G190A double mutant assessed as inhibition of viral replication; format: functional, organism-based; conditions: Human immunodeficiency virus 1
[22] = tested on: Human immunodeficiency virus; assay: Antiviral activity against HIV with reverse transcriptase K101E/Y181C/G190A mutant assessed as inhibition of viral replication; format: functional, organism-based; conditions: Human immunodeficiency virus 1
[23] = tested on: Human immunodeficiency virus; assay: Antiviral activity against HIV with reverse transcriptase K103N/Y181C/G190A mutant assessed as inhibition of viral replication; format: functional, organism-based; conditions: Human immunodeficiency virus 1
[24] = tested on: Human immunodeficiency virus; assay: Antiviral activity against HIV with reverse transcriptase V106A/G190A/F227L mutant assessed as inhibition of viral replication; format: functional, organism-based; conditions: Human immunodeficiency virus 1
[25] = tested on: Human immunodeficiency virus; assay: Antiviral activity against HIV with reverse transcriptase MDRC4 mutant assessed as inhibition of viral replication relative to wild type; format: functional
[26] = tested on: Human immunodeficiency virus; assay: Antiviral activity against HIV with reverse transcriptase CNDO mutant assessed as inhibition of viral replication relative to wild type; format: functional
[27] = tested on: Human immunodeficiency virus; assay: Antiviral activity against HIV with reverse transcriptase L100I mutant assessed as inhibition of viral replication relative to wild type; format: functional
[28] = tested on: Human immunodeficiency virus; assay: Antiviral activity against HIV with reverse transcriptase K103N mutant assessed as inhibition of viral replication relative to wild type; format: functional
[29] = tested on: Human immunodeficiency virus; assay: Antiviral activity against HIV with reverse transcriptase Y181C mutant assessed as inhibition of viral replication relative to wild type; format: functional
[30] = tested on: Human immunodeficiency virus; assay: Antiviral activity against HIV with reverse transcriptase Y188L mutant assessed as inhibition of viral replication relative to wild type; format: functional
[31] = tested on: Human immunodeficiency virus; assay: Antiviral activity against HIV with reverse transcriptase G190A mutant assessed as inhibition of viral replication relative to wild type; format: functional
[32] = tested on: Human immunodeficiency virus; assay: Antiviral activity against HIV with reverse transcriptase G190S mutant assessed as inhibition of viral replication relative to wild type; format: functional
[33] = tested on: Human immunodeficiency virus; assay: Antiviral activity against HIV with reverse transcriptase L100I/K103N double mutant assessed as inhibition of viral replication relative to wild type; format: functional
[34] = tested on: Human immunodeficiency virus; assay: Antiviral activity against HIV with reverse transcriptase K103N/Y181C double mutant assessed as inhibition of viral replication relative to wild type; format: functional
[35] = tested on: Human immunodeficiency virus; assay: Antiviral activity against HIV with reverse transcriptase K103N/G190A double mutant assessed as inhibition of viral replication relative to wild type; format: functional
[36] = tested on: Human immunodeficiency virus; assay: Antiviral activity against HIV with reverse transcriptase Y181C/G190A double mutant assessed as inhibition of viral replication relative to wild type; format: functional
[37] = tested on: Human immunodeficiency virus; assay: Antiviral activity against HIV with reverse transcriptase K103N/P225H double mutant assessed as inhibition of viral replication relative to wild type; format: functional
[38] = tested on: Human immunodeficiency virus; assay: Antiviral activity against HIV with reverse transcriptase K101E/G190A double mutant assessed as inhibition of viral replication relative to wild type; format: functional
[39] = tested on: Human immunodeficiency virus; assay: Antiviral activity against HIV with reverse transcriptase K101E/Y181C/G190A mutant assessed as inhibition of viral replication relative to wild type; format: functional
[40] = tested on: Human immunodeficiency virus; assay: Antiviral activity against HIV with reverse transcriptase K103N/Y181C/G190A mutant assessed as inhibition of viral replication relative to wild type; format: functional
[41] = tested on: Human immunodeficiency virus; assay: Antiviral activity against HIV with reverse transcriptase V106A/G190A/F227L mutant assessed as inhibition of viral replication relative to wild type; format: functional

Q: Which results are given for `N#Cc1cc(Cl)cc(Oc2cc(OCc3n[nH]c4ncccc34)ccc2Cl)c1`?
A: Ki [1]: 0.1 nM; Ki [2]: 0.2 nM; IC95 [3]: 10 nM; IC95 [4]: 52 nM; IC95 [5]: 15 nM; IC95 [6]: 22 nM; IC95 [7]: 53 nM; IC50 [8]: 5.1 nM; IC50 [9]: 1.1 nM; IC50 [10]: 0.7 nM; IC50 [11]: 1.6 nM; IC50 [12]: 3.1 nM; IC50 [13]: 616 nM; IC50 [14]: 1.8 nM; IC50 [15]: 4.8 nM; IC50 [16]: 16.5 nM; IC50 [17]: 23.6 nM; IC50 [18]: 2.4 nM; IC50 [19]: 4.6 nM; IC50 [20]: 3.6 nM; IC50 [21]: 2.1 nM; IC50 [22]: 11.6 nM; IC50 [23]: 30.9 nM; IC50 [24]: > 1000 nM; fold change (FC) [25]: 4.64; fold change (FC) [26]: 1; fold change (FC) [27]: 0.64; fold change (FC) [28]: 1.45; fold change (FC) [29]: 2.82; fold change (FC) [30]: 560.18; fold change (FC) [31]: 1.64; fold change (FC) [32]: 4.36; fold change (FC) [33]: 15; fold change (FC) [34]: 21.45; fold change (FC) [35]: 2.18; fold change (FC) [36]: 4.18; fold change (FC) [37]: 3.27; fold change (FC) [38]: 1.91; fold change (FC) [39]: 10.55; fold change (FC) [40]: 28.09; fold change (FC) [41]: >909

Reference: ChEMBL document CHEMBL1156144, “Biaryl ethers as novel non-nucleoside reverse transcriptase inhibitors with improved potency against key mutant viruses” (J Med Chem, 2009)
